Experimental data taken from ChEMBL document CHEMBL5390224, “Design, synthesis, and biological evaluation of a novel series of 1,2,4-oxadiazole inhibitors of SLACK potassium channels: Identification of in vitro tool VU0935685” (Bioorg Med Chem, 2023).
Activity calls are given as the source filed them. The calls are words filed in the database; no cut-off is given here.

Tests used:
HEK293 [1] = assay: Inhibition of wild-type human SLACK expressed in HEK293 cells assessed as efficacy at 30 uM by thallium flux assay relative to control; format: cell-based
Summary of the method: (§1)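 Stable monoclonal HEK293 lines (WT or A934T SLACK) plated 20,000 cells/well; loaded 1 h at room temperature with Thallo-AM dye, 1.25 mM probenecid, masking dye, 0.3% Pluronic F-127 in buffer with 2.7 mM RbCl, pH 7.3. Compound preincubated 120 s, then Tl2SO4 stimulus (2.5 mM); fluorescence read 120 s. Concentration–response 1.5 nM–30 μM in half-log steps, ≥3 replicate wells.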

[2] = Inhibition of human SLACK A934T mutant expressed in HEK293 cells by thallium flux assay; format: cell-based; summary of the method: as §1
HEK293 [3] = assay: Inhibition of human SLACK A934T mutant expressed in HEK293 cells assessed as efficacy at 30 uM by thallium flux assay relative to control; format: cell-based; summary of the method: as §1
[4] = biological target: T1, Potassium channel subfamily T member 2 (Homo sapiens, UniProt Q6UVM3); assay: Inhibition of SLICK (unknown origin) expressed in HEK293 cells by thallium flux assay; format: cell-based
T1 sequence (Q6UVM3 whole entry): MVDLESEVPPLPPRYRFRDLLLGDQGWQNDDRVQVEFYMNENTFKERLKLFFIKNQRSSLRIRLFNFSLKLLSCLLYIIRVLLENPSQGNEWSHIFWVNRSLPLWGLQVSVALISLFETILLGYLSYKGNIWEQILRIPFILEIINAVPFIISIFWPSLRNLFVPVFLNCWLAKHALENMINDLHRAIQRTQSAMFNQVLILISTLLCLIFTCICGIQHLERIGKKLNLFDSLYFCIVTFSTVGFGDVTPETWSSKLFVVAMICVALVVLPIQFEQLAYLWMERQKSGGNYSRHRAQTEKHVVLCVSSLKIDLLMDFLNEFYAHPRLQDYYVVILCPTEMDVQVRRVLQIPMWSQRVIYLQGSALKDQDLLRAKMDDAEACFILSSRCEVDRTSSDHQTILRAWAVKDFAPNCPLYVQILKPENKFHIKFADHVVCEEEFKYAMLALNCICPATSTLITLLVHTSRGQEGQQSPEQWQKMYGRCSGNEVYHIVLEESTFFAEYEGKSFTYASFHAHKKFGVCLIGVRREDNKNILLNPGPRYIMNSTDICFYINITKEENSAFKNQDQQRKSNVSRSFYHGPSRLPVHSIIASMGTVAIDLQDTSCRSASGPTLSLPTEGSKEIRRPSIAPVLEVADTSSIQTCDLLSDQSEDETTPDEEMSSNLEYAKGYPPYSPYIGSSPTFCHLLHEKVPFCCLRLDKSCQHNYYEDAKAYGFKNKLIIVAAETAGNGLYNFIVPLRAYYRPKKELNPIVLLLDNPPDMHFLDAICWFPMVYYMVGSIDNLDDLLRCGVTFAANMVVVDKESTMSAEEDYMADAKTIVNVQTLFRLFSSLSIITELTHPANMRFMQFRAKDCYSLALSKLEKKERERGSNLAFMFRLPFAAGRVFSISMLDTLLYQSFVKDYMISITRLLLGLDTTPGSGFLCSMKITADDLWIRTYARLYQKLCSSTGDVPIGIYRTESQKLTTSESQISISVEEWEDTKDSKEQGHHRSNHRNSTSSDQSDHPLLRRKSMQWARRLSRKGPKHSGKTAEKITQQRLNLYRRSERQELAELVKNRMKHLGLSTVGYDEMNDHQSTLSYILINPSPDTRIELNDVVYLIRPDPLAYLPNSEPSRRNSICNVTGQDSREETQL

[5] = biological target: T2, Potassium channel subfamily T member 2 (Homo sapiens) (UniProt Q6UVM3); assay: Inhibition of SLICK (unknown origin) expressed in HEK293 cells assessed as efficacy at 30 uM by thallium flux assay relative to control; format: cell-based
T2 sequence (whole entry): T1 sequence (Q6UVM3 whole entry)

[6] = biological target: Calcium-activated potassium channel subunit alpha-1 (Homo sapiens) (UniProt Q12791); assay: Inhibition of Maxi-K (unknown origin) expressed in HEK293 cells by thallium flux assay; format: cell-based
[7] = biological target: Calcium-activated potassium channel subunit alpha-1 (Homo sapiens) (UniProt Q12791); assay: Inhibition of Maxi-K (unknown origin) expressed in HEK293 cells assessed as efficacy at 30 uM by thallium flux assay relative to control; format: cell-based
[8] = Inhibition of wild-type human SLACK expressed in CHO cells by whole cell voltage clamp electrophysiology assay; format: cell-based; details: Cricetulus griseus
Summary of the method: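 Automated whole-cell patch clamp at room temperature. External (mM): NaCl 105, KCl 4, MgCl2 1, CaCl2 5, HEPES 10, NMDG-Cl 40, pH 7.4. Internal: NaCl 70, KF 70, KCl 10, EGTA 5, HEPES 5, pH 7.2. Concentrations 0.125–30 μM in half-log steps, ≥3 cells per series.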

CHO = assay: Inhibition of wild-type human SLACK expressed in CHO cells assessed as efficacy at 30 uM by whole cell voltage clamp electrophysiology assay; format: cell-based; details: Cricetulus griseus
[9] = Metabolic stability in mouse liver microsomes assessed as compound remaining measured after 10 min in presence of NADPH; format: ADME, Microsome
Summary of the method: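 Mouse liver microsomes (0.5 mg/mL) with compound (5 μM) preincubated 5 min at 37 °C in 100 mM potassium phosphate, pH 7.4. Reaction started with NADPH (1 mM) plus MgCl2 (3 mM). Samples at 0 and 10 min quenched in cold acetonitrile with internal standard; percent remaining by LC/MS/MS.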

[10] = Plasma protein binding in mouse assessed as unbound fraction by equilibrium dialysis method; format: ADME, cell-free
Summary of the method: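 Equilibrium dialysis, 12–14 K MWCO cellulose membrane: plasma spiked to 5 μM final versus 25 mM phosphate buffer pH 7.4, 6 h at 37 °C, shaking 200 rpm. Both sides matrix-matched, acetonitrile extraction with internal standard, LC/MS/MS quantitation. Triplicate.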

[11] = Inhibition of wild-type human SLACK expressed in HEK293 cells by thallium flux assay; format: cell-based; summary of the method: as §1
[12] = Activation of wild-type human SLACK expressed in HEK293 cells by thallium flux assay; format: cell-based
Summary of the method: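 Stable monoclonal HEK293 line with WT SLACK, dye-loaded 1 h at room temperature (Thallo-AM, probenecid, masking dye, Pluronic), pH 7.3 buffer. Compound added 120 s before Tl2SO4 stimulus (2.5 mM), kinetic fluorescence imaging 120 s. Concentrations 1.5 nM–30 μM, half-log steps, ≥3 replicate wells per series.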

HEK293 [13] = assay: Activation of wild-type human SLACK expressed in HEK293 cells assessed as efficacy at 30 uM by thallium flux assay relative to control; format: cell-based
[14] = biological target: Voltage-gated inwardly rectifying potassium channel KCNH2 (Homo sapiens, UniProt Q12809); assay: Inhibition of human ERG expressed in HEK293 cells at 10 uM by thallium flux assay; format: toxicity, cell-based; details: hek293, 10 µM
[15] = Efflux ratio of permeability in MDCK-MDR1 cells assessed as P-glycoprotein mediated efflux; format: ADME, cell-based, Canis lupus familiaris; details: dog
[16] = Apparent permeability in MDCK-MDR1 cells by bidirectional permeability assay; format: ADME, cell-based, Canis lupus familiaris; details: dog

Sequence of Calcium-activated potassium channel subunit alpha-1 (Homo sapiens) (Q12791 whole entry): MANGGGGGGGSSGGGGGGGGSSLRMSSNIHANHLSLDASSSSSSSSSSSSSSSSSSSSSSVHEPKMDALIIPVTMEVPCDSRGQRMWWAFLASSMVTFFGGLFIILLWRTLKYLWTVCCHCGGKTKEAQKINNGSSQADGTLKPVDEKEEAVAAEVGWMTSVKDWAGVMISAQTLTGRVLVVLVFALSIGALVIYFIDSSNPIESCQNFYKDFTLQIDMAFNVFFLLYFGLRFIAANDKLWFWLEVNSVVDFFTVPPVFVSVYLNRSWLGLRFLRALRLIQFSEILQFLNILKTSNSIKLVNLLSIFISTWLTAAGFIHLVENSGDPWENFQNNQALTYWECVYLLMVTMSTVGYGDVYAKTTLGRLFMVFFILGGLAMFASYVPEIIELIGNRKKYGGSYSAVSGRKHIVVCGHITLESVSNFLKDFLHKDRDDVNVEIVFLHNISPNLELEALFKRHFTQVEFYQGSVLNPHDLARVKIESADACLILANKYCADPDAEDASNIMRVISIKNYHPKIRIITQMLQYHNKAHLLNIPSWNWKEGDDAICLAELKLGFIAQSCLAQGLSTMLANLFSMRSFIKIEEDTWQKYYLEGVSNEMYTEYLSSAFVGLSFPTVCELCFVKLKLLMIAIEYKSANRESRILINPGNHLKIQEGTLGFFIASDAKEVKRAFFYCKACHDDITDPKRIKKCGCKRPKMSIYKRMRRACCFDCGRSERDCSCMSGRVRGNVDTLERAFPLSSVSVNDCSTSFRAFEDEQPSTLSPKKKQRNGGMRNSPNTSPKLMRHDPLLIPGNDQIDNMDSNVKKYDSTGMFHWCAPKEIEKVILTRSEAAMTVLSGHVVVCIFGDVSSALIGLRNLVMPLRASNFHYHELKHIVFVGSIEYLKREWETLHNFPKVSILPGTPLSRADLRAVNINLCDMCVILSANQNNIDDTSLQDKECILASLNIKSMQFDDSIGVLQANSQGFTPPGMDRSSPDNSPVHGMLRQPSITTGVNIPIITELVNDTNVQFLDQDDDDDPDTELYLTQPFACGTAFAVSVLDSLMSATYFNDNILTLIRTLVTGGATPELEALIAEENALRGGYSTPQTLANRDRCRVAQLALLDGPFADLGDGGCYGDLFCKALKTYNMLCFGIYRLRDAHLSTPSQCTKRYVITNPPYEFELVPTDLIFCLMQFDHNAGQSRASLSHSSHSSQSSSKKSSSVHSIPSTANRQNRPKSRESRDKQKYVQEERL
Sequence of Voltage-gated inwardly rectifying potassium channel KCNH2 (Q12809 whole entry): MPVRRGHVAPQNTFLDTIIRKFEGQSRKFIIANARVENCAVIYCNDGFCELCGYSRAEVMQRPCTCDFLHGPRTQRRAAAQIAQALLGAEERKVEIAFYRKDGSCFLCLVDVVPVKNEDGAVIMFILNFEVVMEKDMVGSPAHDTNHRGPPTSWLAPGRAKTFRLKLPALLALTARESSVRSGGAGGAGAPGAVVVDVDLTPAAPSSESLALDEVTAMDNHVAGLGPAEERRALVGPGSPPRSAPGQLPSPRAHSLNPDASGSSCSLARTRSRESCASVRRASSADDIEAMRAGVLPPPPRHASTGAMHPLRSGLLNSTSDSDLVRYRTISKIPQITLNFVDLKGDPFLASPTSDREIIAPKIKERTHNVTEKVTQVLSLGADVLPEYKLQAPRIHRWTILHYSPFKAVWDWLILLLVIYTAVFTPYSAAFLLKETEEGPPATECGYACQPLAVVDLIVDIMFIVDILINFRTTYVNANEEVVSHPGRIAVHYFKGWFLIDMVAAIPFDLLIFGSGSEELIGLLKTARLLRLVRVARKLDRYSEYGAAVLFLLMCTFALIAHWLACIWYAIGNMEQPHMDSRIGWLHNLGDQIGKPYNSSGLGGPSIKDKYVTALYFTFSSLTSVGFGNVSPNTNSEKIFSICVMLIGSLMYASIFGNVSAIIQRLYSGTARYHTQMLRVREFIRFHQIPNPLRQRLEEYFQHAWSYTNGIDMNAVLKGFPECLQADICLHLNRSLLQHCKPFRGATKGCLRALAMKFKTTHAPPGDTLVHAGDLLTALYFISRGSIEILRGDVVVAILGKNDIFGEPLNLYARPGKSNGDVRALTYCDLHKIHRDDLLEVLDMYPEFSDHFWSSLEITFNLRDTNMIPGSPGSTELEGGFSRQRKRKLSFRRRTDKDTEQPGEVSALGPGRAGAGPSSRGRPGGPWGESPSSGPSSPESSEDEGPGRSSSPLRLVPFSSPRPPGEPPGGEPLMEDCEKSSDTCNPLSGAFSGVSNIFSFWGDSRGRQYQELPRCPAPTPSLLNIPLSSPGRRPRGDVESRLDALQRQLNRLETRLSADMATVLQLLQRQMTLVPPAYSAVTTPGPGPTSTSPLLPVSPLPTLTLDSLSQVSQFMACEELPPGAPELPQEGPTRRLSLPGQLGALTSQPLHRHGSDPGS

IC50 [2]	IC50 [4]	Efficacy [5]	inhibition [6]	Efficacy [7]	IC50 [8]	Activity [9]	Fu [10]	Structure (SMILES)	Efficacy (HEK293 [1])	Efficacy (HEK293 [3])	Efficacy (CHO)	other results
2500 nM	> 10000 nM	27%	inactive	inactive	1760 nM	57%	0.012	O=S(=O)(c1ccccc1OCC(F)(F)F)N1CC(c2nc(-c3ccc(F)cc3)no2)C1	91%	72%	100%	
1500 nM	5900 nM	56%	inactive	inactive	1580 nM	71%	0.014	O=S(=O)(c1cccc2cccnc12)N1CC(c2nc(-c3ccc(F)cc3)no2)C1	98%	112%	100%	
1000 nM	2300 nM	50%	inactive	inactive	1000 nM	58%	0.012	CCOc1ccccc1S(=O)(=O)N1CC(c2nc(-c3ccc(F)cc3)no2)C1	105%	110%	101%	IC50 [11]: 3200 nM; Efficacy (HEK293 [1]; tested as the 2H-labelled form): 100%; Efficacy (HEK293 [3]; tested as the 2H-labelled form): 83%; Efficacy ([5]; tested as the 2H-labelled form): 55%; inhibition ([6]; tested as the 2H-labelled form): inactive; Efficacy ([7]; tested as the 2H-labelled form): inactive; Efficacy (CHO; tested as the 2H-labelled form): 101%
4300 nM	> 10000 nM	35%	inactive	inactive	1760 nM	21%	< 0.01	CCOc1ccccc1S(=O)(=O)N1CCC(c2nc(-c3ccc(F)cc3)no2)CC1	105%	129%	100%	
970 nM	> 10000 nM	65%	inactive	inactive	700 nM	< 10%	0.024	CCOc1ccccc1S(=O)(=O)N1CC(c2nc(-c3ccc(F)s3)no2)C1	105%	103%	100%	
2000 nM	> 10000 nM	44%	inactive	inactive	430 nM	59%	0.014	CCOc1ccccc1S(=O)(=O)N1CC(c2nc(-c3ccc(F)cc3Cl)no2)C1	95%	95%	100%	IC50 [11]: 2100 nM

More lines, now with the values behind:

Structure (SMILES)	IC50 [2]	IC50 [4]	Efficacy [5]	inhibition [6]	Efficacy [7]	IC50 [8]	Activity [9]	Fu [10]	Efficacy (HEK293 [1])	Efficacy (HEK293 [3])	Efficacy (CHO)	other results
CC(C)Oc1ccccc1S(=O)(=O)N1CC(c2nc(-c3ccsc3)no2)C1	1100 nM	> 10000 nM	47%	inactive	inactive	1090 nM	< 10%	< 0.01	103%	109%	101%	
Cc1ccccc1S(=O)(=O)N1CC(c2nc(-c3ccsc3)no2)C1												EC50 [12]: 6100 nM; Efficacy (HEK293 [13]; filed as activator): 44%
COc1ccccc1S(=O)(=O)N1CC(c2nc(-c3ccsc3)no2)C1												EC50 [12]: 8100 nM; Efficacy (HEK293 [13]): 29%
Cc1ccc2cccc(S(=O)(=O)N3CC(c4nc(-c5ccc(F)cc5)no4)C3)c2n1	670 nM	> 10000 nM	76%	inactive	inactive	320 nM	26%	< 0.01	99%	72%	100%	inhibition (INH) [14]: Not Active
O=S(=O)(c1cccc2c1OCCC2)N1CC(c2nc(-c3ccc(F)cc3)no2)C1	2600 nM	> 10000 nM	55%	inactive	inactive	1630 nM	19%	< 0.01	93%	104%	100%	
[2H]C([2H])([2H])C([2H])([2H])Oc1ccccc1S(=O)(=O)N1CC(c2nc(-c3ccc(F)cc3)no2)C1	2300 nM	> 10000 nM				1040 nM	63%	0.012				IC50 [11]: 5400 nM
CCOc1ccccc1S(=O)(=O)N1CC(c2nc(-c3ccc(OC)cc3)no2)C1												EC50 [12]: 7100 nM; Efficacy (HEK293 [13]): 21%
CCOc1ccccc1S(=O)(=O)N1CC(c2nc(-c3ccsc3)no2)C1	820 nM	> 10000 nM	55%	inactive	inactive	640 nM	< 10%	0.022	102%	72%	100%	Ratio [15]: 0.65; Papp [16]: 31.1 10^-6 cm/s
COc1ccc(S(=O)(=O)N2CC(c3nc(-c4ccsc4)no3)C2)cc1												EC50 [12]: 3200 nM; Efficacy (HEK293 [13]; filed as activator): 51%
